Assay outcomes as filed in PubChem.
In the library only some 2.3% were active in any assay of this set; here they are far more common.
GPR7 antag = blocks human GPR7 receptor signaling; P48145; AID 1861; GPR7-expressing cells, fluorescence antagonist assay; 1.1% of 290,000 active; inhibition, % at 4.4 µM; in the data active = inhibition above about 16%, passing the limit was not always enough;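 also: cells stimulated with the agonist NPW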
T cell modulator = T cell immune modulation candidate; 2C CD8+ T cell-vesicle binding, flow cytometry; active compounds read low; response (vesicle binding), % at 7 µM; 0.068% of 330,000 active;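 active = response, share of CD8 T cells binding vesicles, and their 90th percentile fluorescence all below set limits, cut at about 80% in these data, passing the limit was not always enough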;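 also: values below 100% mean blocked vesicle binding to the CD8+ T cells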
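System: murine 2C transgenic CD8+ T lymphocytes; also added: QL9-loaded Drosophila micro-vesicles; times: binding 1.5 h at 37 °C; measured by: flow cytometry, PE anti-B7-1 (FL2) versus Alexa647 anti-CD8 (FL8), PFA-fixed; control set: Peptide-free naked vesicles (low) and QL9 vesicles with 0.7% DMSO vehicle (high)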
CHT block = human CHT choline transport inhibition; Q9GZV3; CHT-expressing cells, membrane potential dye, choline response; active compounds read low; B-score at 10 µM; 0.86% of 310,000 active; AID 488975;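 active = B-score over 3 SD under the library average, and starting fluorescence ratio not unusually high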;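 also: choline stimulus applied at its EC90 after an EC20 pre-addition; B-score computed on integrated fluorescence ratio after choline addition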
Pemphigus Ab inh = inhibitors of pemphigus antibody binding to human desmoglein-3 | P32926 | DSG3-coupled beads, scFv-anti-DSG3-GFP binding, flow cytometry; active compounds read low | binding (percent of control), % at 10 µM | 0.48% of 310,000 active | AID 588358;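 active = binding more than 3 SD below its plate's average and above zero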;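 also: hits lower antibody fragment binding to DSG3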
Target sequence (P32926 whole entry, looked up, the tested form may be a part): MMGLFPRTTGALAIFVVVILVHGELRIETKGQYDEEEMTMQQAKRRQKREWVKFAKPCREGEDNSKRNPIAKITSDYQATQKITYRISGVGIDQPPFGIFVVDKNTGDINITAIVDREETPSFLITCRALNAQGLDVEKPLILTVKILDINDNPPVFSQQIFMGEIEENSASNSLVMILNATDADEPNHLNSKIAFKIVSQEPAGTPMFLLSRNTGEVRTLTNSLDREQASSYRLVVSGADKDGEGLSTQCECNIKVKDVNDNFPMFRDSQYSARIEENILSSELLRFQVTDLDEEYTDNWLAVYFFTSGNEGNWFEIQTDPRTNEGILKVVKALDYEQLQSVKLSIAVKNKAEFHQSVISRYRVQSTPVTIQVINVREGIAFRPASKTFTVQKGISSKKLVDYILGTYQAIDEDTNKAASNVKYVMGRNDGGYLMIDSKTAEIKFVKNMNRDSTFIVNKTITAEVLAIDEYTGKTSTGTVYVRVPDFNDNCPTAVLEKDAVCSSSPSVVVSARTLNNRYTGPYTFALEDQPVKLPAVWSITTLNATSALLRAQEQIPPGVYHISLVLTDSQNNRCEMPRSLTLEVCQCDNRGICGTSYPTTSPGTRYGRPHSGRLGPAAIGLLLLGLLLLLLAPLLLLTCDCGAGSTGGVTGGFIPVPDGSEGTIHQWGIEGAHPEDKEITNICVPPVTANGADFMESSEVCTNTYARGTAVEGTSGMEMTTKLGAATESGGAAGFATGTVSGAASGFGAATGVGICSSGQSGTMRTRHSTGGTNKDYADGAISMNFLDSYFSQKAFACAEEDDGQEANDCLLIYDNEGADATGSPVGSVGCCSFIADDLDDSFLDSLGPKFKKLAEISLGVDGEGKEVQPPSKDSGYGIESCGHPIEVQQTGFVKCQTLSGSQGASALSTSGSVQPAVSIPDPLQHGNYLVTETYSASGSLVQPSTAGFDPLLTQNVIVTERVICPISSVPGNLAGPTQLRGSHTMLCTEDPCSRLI
pCIP destab = p/CIP protein destabilization; Q05BA5; 0.01% of 290,000 active; decrease of EGFP signal, % at 10 µM; F442A p/CIP-EGFP cells, EGFP fluorescence, 16 h;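 active = EGFP signal decrease of at least 30% at 10 µM or well 3 SD below plate mean, unless failing retest; inactive = the rest, including hits failing retest or dose response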
CHT PAM = human CHT allosteric activation. Q9GZV3. CHT-expressing cells, membrane potential dye, choline EC20; active compounds read high; LV-AA mutant CHT in HEK293 cells. B-score at 10 µM. 0.49% of 310,000 active;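 active = initial fluorescence not abnormally high and integrated response B-score, plate-corrected, over 3 SD above library mean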
CHT inh conf = confirmation of human choline transporter CHT inhibitors; shares compounds with CHT block; AID 493221; 70% of 2,400 active; CHT activity remaining % of control (active compounds read low), % at 10 µM; CHT-expressing cells, choline membrane potential dye; LV-to-AA substituted CHT, HEK293 cells;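 active = choline transporter activity left, mean of duplicates at 10 µM, below buffer-only control mean minus 3 SD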;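 also: depolarization triggered by choline at its EC90 following an EC20 pre-addition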
HEK293 MPD ctr = CHT inhibitor counter-screen hit in parental HEK293 cells. membrane potential dye, choline response; active = decrease or increase beyond buffer ±3SD. membrane potential ratio readout (active if shifted either direction beyond buffer ±3SD; no single direction) at 10 µM. 4% of 2,400 active. shares compounds with CHT block;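 also: parental cells lack the transporter so any hit is non-specific; ratio is peak minus trough fluorescence over baseline after EC90 choline challenge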
Each line names hits and unclear results; the compound was inactive in the other large screens (follow-up assays come after a bar, where shown).

CC(=O)c1ccc(N2CCN(C(=O)CNC(=O)c3ccc(Br)o3)CC2)cc1	none (no result: GPR7 antag, T cell modulator, CHT block, pCIP destab, CHT PAM)
Cc1ccccc1C(=O)NC1CC2CCCC(C1)N2CC(C)C (centres undefined)	none (no result: GPR7 antag, T cell modulator, CHT block, pCIP destab, CHT PAM)
COc1ccc(Nc2cc(C)nc(NCc3ccccc3)n2)cc1	none
COc1cc(CCC(=O)OCC(=O)NCc2ccc(Cl)cc2)cc(OC)c1OC	CHT block -6.53 | CHT inh conf 66.1% | HEK293 MPD ctr inactive
O=C(NNC(=S)NC(=O)c1sc2ccccc2c1Cl)c1ccc(Cl)cc1	CHT block -7.3 | CHT inh conf 32% | HEK293 MPD ctr inactive
O=C(CSc1nc2ccccc2c(=O)n1CCCN1CCOCC1)Nc1ccccc1OC(F)F	none (no result: GPR7 antag, CHT block, pCIP destab, CHT PAM)
CN(Cc1cccc(F)c1)C(=O)C1CC(=O)N(Cc2ccco2)C1 (centres undefined)	none (no result: GPR7 antag, T cell modulator, CHT block, pCIP destab, CHT PAM)
N#C/C(C(N)=O)=c1/ccc2c(c1)N1C3=C(CCCC3)CC3CCCCC31N=2 (centres undefined)	CHT block -14.5 (no result: Pemphigus Ab inh) | CHT inh conf 22.8% | HEK293 MPD ctr inactive
O=C(NNC1=C(C(=O)C(F)(F)F)CCC1)c1cccc(Cl)c1	CHT block -9.8 | CHT inh conf 40% | HEK293 MPD ctr inactive
Cn1nnnc1SCC(=O)N1CCN(S(=O)(=O)c2ccccc2)CC1	none
O=C(CSc1nnc(-c2ccco2)n1Cc1ccco1)NCc1cccs1	CHT block -5.28 | CHT inh conf 66.9% | HEK293 MPD ctr inactive
CCCCN(CC)CCNC(=O)c1cc2cc3ccc(Cl)cc3nc2o1	none
O=C(Cc1ccccc1)N/N=C/c1ccc(-c2ccc([N+](=O)[O-])cc2)o1	none
C[C@H](CO)N1C[C@H](C)[C@@H](CN(C)C(=O)c2cnccn2)Oc2cc(C#CCC3CCCC3)ccc2S1(=O)=O	none (no result: GPR7 antag, T cell modulator, CHT block, pCIP destab, CHT PAM)
CC(=O)Oc1ccc(C(=O)Nc2ccc(S(=O)(=O)NCC3CCCO3)cc2)cc1 (centres undefined)	CHT block -5.1 | CHT inh conf 70% | HEK293 MPD ctr inactive
Cc1c(CCOC(=O)CC23CC4CC(CC(C)(C4)C2)C3)sc[n+]1CC(=O)c1ccccc1	none
Cc1ccc(SCC2=NN(c3nc(C)cc(C)n3)C(=O)C2)cc1	CHT block -6.5 | CHT inh conf 23% | HEK293 MPD ctr inactive
CC(C)n1cc([C@@H]2C[C@H]3CN(Cc4cccc(Cl)c4)C(=O)[C@]34CCCN24)cn1	CHT block -5.3 | CHT inh conf inactive | HEK293 MPD ctr inactive
COC(=O)c1ccc(CSc2nnc(C)s2)cc1	none
CCC1(CC)SCCNC1=O	none (no result: GPR7 antag, T cell modulator, CHT block, pCIP destab, CHT PAM)
Cn1c(=O)c2c(nc(CN3CCOCC3)n2CCc2ccccc2)n(C)c1=O	CHT block -5 | CHT inh conf inactive | HEK293 MPD ctr inactive
Cc1cc2c(ncn2Cc2ccccc2)c([N+](=O)[O-])c1C	CHT block -5.3 | CHT inh conf 51% | HEK293 MPD ctr inactive
Cc1ccc(NC(=O)CN(C)C(=O)c2cc(-c3ccccc3)nn2-c2ccccc2)cc1	none (no result: GPR7 antag, T cell modulator, CHT block, pCIP destab, CHT PAM)
CC(C(=O)Nc1ccc2c(c1)OCO2)c1ccc([N+](=O)[O-])cc1 (centres undefined)	none
CCC(=O)c1cn(CC(=O)Nc2ccc(F)cc2)c2ccccc12	none (no result: GPR7 antag, T cell modulator, CHT block, pCIP destab, CHT PAM)
CN(C)S(=O)(=O)c1ccc(NC(=O)C2CC3C=CC2C3)cc1 (centres undefined)	CHT block -6.7 | CHT inh conf inactive | HEK293 MPD ctr inactive
O=C(Nc1ccc(C2=NCCN2)cc1)c1ccc(C(=O)Nc2ccc(C3=NCCN3)cc2)c([N+](=O)[O-])c1	none
Cc1nc2ccccc2c(=O)n1CCN1CCOCC1	none
O=C(O)c1cc([N+](=O)[O-])ccc1NCc1ccccc1Cl	CHT block -5.6 | CHT inh conf inactive | HEK293 MPD ctr inactive
O=C(CSc1cccc[n+]1[O-])Nc1cc(Cl)ccc1[N+](=O)[O-]	none (no result: GPR7 antag, CHT block, Pemphigus Ab inh, pCIP destab, CHT PAM)
O=C(c1cccc(Cl)c1)N1CCN(c2ccccn2)CC1	none
Cc1cc(N2CCOCC2)nc2ccc(NC(=O)CCC(=O)N3CCN(c4ccc(F)cc4)CC3)cc12	none
CC(C)(C)NC(=O)CSc1nnc(-c2ccco2)n1Cc1ccco1	none
Cc1cc(O)ccc1C1(c2ccc(O)cc2C)OC(=O)c2ccccc21	CHT block -12.1 | CHT inh conf 62.9% | HEK293 MPD ctr inactive
CCN1CCN(Cc2nc3c(c(=O)n(C)c(=O)n3C)n2CCc2ccccc2)CC1	none (no result: T cell modulator, CHT block, CHT PAM)
CC[C@H](C)[C@H](NC(=O)OCc1ccccc1)C(=O)OCC(=O)N1CCN(c2ccc(F)cc2)CC1	none (no result: GPR7 antag, T cell modulator, CHT block, pCIP destab, CHT PAM)
O=C(NCCC1CCCCN1S(=O)(=O)c1ccccc1)C(=O)NCc1ccc(F)cc1 (centres undefined)	none (no result: GPR7 antag, pCIP destab)
Cn1c(SCC(=O)N2CCN(c3ccccc3)CC2)nnc1-c1ccccc1	CHT block -5.3 | CHT inh conf 62% | HEK293 MPD ctr inactive
Cc1ccc2c(C(=O)CN3CCC(C(N)=O)CC3)c(C)[nH]c2c1	none
Cc1c(N)cccc1-n1cccc1	none (no result: Pemphigus Ab inh)
COc1ccc(CCN2C(=O)CSC2c2ccc(OC)c(OC)c2)cc1OC (centres undefined)	none
CCC(C(=O)NC(C)CCc1ccccc1)n1nc(C)n2c(cc3occc32)c1=O (centres undefined)	CHT block -11 | CHT inh conf inactive | HEK293 MPD ctr -8.5
O=C(CCN1C(=O)/C(=C\c2cccc(Br)c2)SC1=S)NCCCN1CCOCC1	CHT block -5.6 | CHT inh conf 69.0% | HEK293 MPD ctr inactive
CSc1ccccc1C(=O)N1CCc2ccc(NC(=O)c3ccccn3)cc2C1	none (no result: GPR7 antag, T cell modulator, CHT block, pCIP destab, CHT PAM)
Cc1ccc(-n2ncc(-c3n[nH]c(=S)o3)c2N)cc1C	none (no result: GPR7 antag, T cell modulator, CHT block, pCIP destab, CHT PAM)
CC(C)(C)Nc1nc(Cl)nc(N(C#N)CN2C(=O)c3ccccc3S2(=O)=O)n1	CHT block -5.6 | CHT inh conf 57% | HEK293 MPD ctr inactive
